Results: ChEMBL document CHEMBL4382192, “Discovery of a potent dual ALK and EGFR T790M inhibitor” (Eur J Med Chem, 2017)

Key:
[1] = Volume of distribution at steady state in mouse at 2 mg/kg, iv; format: ADME, organism-based; details: in vivo, read-out: Vdss
[2] = tested on: Tyrosine-protein kinase ABL1 (Homo sapiens), P00519 [Q252H]; assay: Binding affinity to human non-phosphorylated ABL1 Q252H mutant (S229 to K512 residues) expressed in mammalian expression system assessed as residual binding level at 1 uM by Kinomescan method relative to control
Method in brief: (§1)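 Kinome-wide selectivity panel run by the KINOMEscan method, with the test compound at a single concentration of 1 μM. Wild-type and mutant kinases were profiled in the same screen.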

[3] = biological target: Protein-tyrosine kinase 6 (Homo sapiens) (UniProt Q13882); assay: Binding affinity to wild-type human partial length BRK (L166 to T451 residues) expressed in bacterial expression system assessed as residual binding level at 1 uM by Kinomescan method relative to control
Sequence of Protein-tyrosine kinase 6 (Homo sapiens) (Q13882 whole entry, looked up, the tested form may be a part): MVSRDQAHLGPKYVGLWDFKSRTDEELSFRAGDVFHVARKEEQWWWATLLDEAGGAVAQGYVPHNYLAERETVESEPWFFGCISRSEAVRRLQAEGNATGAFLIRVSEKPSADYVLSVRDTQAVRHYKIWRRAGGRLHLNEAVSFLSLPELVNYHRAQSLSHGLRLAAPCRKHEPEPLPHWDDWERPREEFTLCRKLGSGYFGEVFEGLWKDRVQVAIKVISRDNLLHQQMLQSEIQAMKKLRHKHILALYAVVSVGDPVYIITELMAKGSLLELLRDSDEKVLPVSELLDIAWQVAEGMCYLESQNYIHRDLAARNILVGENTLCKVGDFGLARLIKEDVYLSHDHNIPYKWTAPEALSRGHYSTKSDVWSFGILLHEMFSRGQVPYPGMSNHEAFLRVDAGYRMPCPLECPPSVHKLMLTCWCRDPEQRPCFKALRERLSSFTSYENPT

[4] = biological target: Tyrosine-protein kinase BTK (Homo sapiens) (UniProt Q06187); assay: Binding affinity to wild-type human full length BTK (M1 to S659 residues) expressed in mammalian expression system assessed as residual binding level at 1 uM by Kinomescan method relative to control
[5] = biological target: Cyclin-dependent kinase 11B (Homo sapiens) (UniProt P21127); assay: Binding affinity to wild-type human partial length CDC2L1 (P353 to G692 residues) expressed in bacterial expression system assessed as residual binding level at 1 uM by Kinomescan method relative to control
Sequence of Cyclin-dependent kinase 11B (Homo sapiens) (P21127 whole entry, the tested form may be a part): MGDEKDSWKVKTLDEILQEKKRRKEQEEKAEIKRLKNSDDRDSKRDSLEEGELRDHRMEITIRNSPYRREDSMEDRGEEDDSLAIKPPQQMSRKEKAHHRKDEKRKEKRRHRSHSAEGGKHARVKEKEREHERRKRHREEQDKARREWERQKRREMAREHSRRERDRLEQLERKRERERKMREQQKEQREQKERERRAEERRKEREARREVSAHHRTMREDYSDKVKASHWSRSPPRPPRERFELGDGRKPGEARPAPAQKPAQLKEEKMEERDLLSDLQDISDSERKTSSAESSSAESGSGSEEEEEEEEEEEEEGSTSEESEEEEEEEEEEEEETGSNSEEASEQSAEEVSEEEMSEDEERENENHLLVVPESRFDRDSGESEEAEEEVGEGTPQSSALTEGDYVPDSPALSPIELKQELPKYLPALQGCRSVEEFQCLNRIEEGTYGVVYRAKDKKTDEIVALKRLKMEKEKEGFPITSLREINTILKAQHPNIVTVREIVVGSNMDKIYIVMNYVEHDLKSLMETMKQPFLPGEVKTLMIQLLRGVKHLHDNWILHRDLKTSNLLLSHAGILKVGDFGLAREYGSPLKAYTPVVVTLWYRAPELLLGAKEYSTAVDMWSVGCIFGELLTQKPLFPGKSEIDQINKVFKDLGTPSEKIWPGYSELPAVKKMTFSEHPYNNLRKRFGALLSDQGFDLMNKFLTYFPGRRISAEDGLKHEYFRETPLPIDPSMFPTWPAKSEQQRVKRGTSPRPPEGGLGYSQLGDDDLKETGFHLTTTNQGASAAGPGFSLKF

[6] = biological target: Serine/threonine-protein kinase 17B (Homo sapiens) (UniProt O94768); assay: Binding affinity to wild-type human full length DRAK2 (M1 to C372 residues) expressed in bacterial expression system assessed as residual binding level at 1 uM by Kinomescan method relative to control
[7] = biological target: Eukaryotic translation initiation factor 2-alpha kinase 1 (Homo sapiens) (UniProt Q9BQI3); assay: Binding affinity to wild-type human partial length EIF2AK1 (Q147 to E603 residues) expressed in mammalian expression system assessed as residual binding level at 1 uM by Kinomescan method relative to control
[8] = biological target: Homeodomain-interacting protein kinase 2 (Homo sapiens) (UniProt Q9H2X6); assay: Binding affinity to wild-type human partial length HIPK2 (M153 to S564 residues) expressed in mammalian expression system assessed as residual binding level at 1 uM by Kinomescan method relative to control
[9] = tested on: Mast/stem cell growth factor receptor Kit (Homo sapiens), P10721 [V559D,T670I]; assay: Binding affinity to human partial length KIT V559D/T670I double mutant (Y545 to D952 residues) expressed in bacterial expression system assessed as residual binding level at 1 uM by Kinomescan method relative to control; method in brief: as §1
Sequence of Mast/stem cell growth factor receptor Kit (Homo sapiens), P10721 [V559D,T670I] (P10721 whole entry V559D/T670I, the tested form may be a part): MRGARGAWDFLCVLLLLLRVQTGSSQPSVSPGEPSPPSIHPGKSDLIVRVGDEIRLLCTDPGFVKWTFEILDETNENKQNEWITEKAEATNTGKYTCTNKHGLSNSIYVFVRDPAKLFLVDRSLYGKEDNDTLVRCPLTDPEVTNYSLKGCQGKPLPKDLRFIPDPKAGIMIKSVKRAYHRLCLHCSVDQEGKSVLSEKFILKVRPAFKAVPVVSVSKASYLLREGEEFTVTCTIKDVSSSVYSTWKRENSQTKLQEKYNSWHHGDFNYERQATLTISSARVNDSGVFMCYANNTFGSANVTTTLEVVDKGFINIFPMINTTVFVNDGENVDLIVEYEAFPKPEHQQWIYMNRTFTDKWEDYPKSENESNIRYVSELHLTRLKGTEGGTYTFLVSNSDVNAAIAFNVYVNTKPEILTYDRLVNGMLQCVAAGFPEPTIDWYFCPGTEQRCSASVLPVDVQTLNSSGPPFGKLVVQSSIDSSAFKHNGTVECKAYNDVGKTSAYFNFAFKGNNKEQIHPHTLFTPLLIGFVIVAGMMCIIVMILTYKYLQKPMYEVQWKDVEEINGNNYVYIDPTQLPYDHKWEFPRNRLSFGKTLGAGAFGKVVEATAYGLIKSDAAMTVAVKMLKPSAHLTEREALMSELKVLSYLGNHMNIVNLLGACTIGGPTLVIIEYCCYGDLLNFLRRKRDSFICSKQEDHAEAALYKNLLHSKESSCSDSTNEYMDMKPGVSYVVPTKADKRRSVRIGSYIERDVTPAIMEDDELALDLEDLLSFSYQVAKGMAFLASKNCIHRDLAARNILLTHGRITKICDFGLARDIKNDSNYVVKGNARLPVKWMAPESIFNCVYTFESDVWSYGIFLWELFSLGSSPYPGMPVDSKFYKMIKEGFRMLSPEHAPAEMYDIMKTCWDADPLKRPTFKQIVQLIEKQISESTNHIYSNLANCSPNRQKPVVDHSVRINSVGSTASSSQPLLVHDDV

[10] = biological target: MAP/microtubule affinity-regulating kinase 3 (Homo sapiens) (UniProt P27448); assay: Binding affinity to wild-type human full length MARK3 (M1 to L729 residues) expressed in bacterial expression system assessed as residual binding level at 1 uM by Kinomescan method relative to control
Method in brief: (§2)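 Single-point kinome-wide KINOMEscan binding panel, test compound at 1 μM, run by the provider's standard protocol.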

[11] = biological target: Serine/threonine-protein kinase Nek7 (Homo sapiens) (UniProt Q8TDX7); assay: Binding affinity to wild-type human full length NEK7 (M1 to S302 residues) expressed in bacterial expression system assessed as residual binding level at 1 uM by Kinomescan method relative to control; method in brief: as §2
Sequence of Serine/threonine-protein kinase Nek7 (Homo sapiens) (Q8TDX7 whole entry, looked up, the tested form may be a part): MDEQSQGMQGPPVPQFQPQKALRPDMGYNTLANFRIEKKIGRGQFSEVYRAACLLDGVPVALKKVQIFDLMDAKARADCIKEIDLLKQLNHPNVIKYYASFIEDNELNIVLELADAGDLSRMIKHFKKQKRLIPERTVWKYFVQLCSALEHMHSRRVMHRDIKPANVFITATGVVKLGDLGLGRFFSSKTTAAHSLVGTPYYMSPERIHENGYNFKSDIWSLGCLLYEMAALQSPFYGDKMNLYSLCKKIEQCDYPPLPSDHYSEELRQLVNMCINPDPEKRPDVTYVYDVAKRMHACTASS

[12] = biological target: Serine/threonine-protein kinase PAK 4 (Homo sapiens) (UniProt O96013); assay: Binding affinity to wild-type human partial length PAK4 (Q144 to R438 residues) expressed in bacterial expression system assessed as residual binding level at 1 uM by Kinomescan method relative to control
[13] = biological target: Platelet-derived growth factor receptor alpha (Homo sapiens) (UniProt P16234); assay: Binding affinity to wild-type human partial length PDGFRA (V575 to D1002 residues) expressed in mammalian expression system assessed as residual binding level at 1 uM by Kinomescan method relative to control
Sequence of Platelet-derived growth factor receptor alpha (Homo sapiens) (P16234 whole entry, the tested form may be a part, canonical isoform): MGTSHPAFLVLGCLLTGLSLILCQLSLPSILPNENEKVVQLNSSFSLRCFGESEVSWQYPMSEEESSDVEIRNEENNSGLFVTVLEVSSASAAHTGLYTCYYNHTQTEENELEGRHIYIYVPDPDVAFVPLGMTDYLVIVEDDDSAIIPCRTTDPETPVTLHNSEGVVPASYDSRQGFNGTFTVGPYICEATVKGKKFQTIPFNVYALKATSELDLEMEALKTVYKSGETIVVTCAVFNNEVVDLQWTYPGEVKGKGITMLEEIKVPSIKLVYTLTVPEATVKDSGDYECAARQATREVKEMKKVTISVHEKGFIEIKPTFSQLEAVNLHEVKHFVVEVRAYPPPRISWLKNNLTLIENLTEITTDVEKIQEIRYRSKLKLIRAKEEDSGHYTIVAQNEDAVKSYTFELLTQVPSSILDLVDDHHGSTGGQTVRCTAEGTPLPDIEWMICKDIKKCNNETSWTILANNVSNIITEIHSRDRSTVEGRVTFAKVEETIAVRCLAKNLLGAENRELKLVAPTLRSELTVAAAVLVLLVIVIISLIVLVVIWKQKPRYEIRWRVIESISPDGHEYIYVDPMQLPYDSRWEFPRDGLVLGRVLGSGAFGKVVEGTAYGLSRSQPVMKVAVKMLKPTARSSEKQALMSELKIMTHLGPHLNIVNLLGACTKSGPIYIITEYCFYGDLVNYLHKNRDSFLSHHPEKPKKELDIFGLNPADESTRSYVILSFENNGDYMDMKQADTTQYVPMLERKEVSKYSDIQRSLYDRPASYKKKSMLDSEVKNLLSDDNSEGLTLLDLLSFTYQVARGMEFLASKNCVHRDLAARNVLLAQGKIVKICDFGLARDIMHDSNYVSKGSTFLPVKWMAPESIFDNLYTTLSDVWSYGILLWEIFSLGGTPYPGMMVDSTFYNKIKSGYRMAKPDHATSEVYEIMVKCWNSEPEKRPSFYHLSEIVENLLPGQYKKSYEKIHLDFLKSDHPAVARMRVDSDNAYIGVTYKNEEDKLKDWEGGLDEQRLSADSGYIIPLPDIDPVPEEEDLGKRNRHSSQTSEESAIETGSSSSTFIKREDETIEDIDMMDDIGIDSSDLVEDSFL

[14] = tested on: Phosphatidylinositol 4,5-bisphosphate 3-kinase catalytic subunit alpha isoform (Homo sapiens), P42336 [E545A]; assay: Binding affinity to human partial length PIK3CA E545A mutant (R108 to N1068 residues) expressed in mammalian expression system assessed as residual binding level at 1 uM by Kinomescan method relative to control
[15] = tested on: Phosphatidylinositol 4,5-bisphosphate 3-kinase catalytic subunit alpha isoform (Homo sapiens), P42336 [I800L]; assay: Binding affinity to human partial length PIK3CA I800L mutant (R108 to N1068 residues) expressed in mammalian expression system assessed as residual binding level at 1 uM by Kinomescan method relative to control
Sequence of Phosphatidylinositol 4,5-bisphosphate 3-kinase catalytic subunit alpha isoform (Homo sapiens), P42336 [I800L] (P42336 whole entry I800L, the tested form may be a part, canonical isoform): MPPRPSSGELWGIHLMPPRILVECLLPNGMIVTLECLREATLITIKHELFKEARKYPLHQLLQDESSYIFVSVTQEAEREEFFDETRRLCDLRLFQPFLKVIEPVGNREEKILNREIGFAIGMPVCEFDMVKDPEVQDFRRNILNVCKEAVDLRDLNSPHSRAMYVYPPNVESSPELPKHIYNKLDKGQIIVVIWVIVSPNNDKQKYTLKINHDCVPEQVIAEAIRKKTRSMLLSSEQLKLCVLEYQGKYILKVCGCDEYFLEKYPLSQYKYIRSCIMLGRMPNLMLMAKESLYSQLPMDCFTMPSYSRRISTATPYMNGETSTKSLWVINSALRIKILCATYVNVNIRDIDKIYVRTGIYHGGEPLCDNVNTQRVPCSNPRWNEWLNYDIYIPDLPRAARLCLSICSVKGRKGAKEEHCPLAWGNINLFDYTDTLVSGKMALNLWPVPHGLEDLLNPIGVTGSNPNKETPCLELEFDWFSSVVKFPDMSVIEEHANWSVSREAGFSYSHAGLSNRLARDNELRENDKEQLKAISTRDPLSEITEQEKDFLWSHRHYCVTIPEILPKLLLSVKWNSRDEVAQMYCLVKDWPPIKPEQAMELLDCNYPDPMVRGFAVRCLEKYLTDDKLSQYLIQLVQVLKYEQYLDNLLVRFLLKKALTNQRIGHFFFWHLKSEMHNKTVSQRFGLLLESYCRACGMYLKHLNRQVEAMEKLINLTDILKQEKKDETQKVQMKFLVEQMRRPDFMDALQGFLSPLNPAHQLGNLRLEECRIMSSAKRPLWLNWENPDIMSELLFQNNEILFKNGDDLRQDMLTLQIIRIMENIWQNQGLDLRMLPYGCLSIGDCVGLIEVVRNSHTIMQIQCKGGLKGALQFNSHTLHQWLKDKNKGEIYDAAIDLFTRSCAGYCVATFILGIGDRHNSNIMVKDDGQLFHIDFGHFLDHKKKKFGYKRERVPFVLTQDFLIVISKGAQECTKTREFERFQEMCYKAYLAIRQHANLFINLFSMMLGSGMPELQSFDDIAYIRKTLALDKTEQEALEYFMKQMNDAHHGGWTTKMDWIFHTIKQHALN

[16] = biological target: cAMP-dependent protein kinase catalytic subunit PRKX (Homo sapiens) (UniProt P51817); assay: Binding affinity to wild-type human partial length PRKX (M1 to F358 residues) expressed in bacterial expression system assessed as residual binding level at 1 uM by Kinomescan method relative to control
[17] = tested on: Proto-oncogene tyrosine-protein kinase receptor Ret (Homo sapiens), P07949 [V804M]; assay: Binding affinity to human partial length RET V804M mutant (E713 to D1014 residues) expressed in bacterial expression system assessed as residual binding level at 1 uM by Kinomescan method relative to control; method in brief: as §1
[18] = biological target: Serine/threonine-protein kinase Sgk2 (Homo sapiens) (UniProt Q9HBY8); assay: Binding affinity to wild-type human partial length SGK2 (L54 to C427 residues) expressed in mammalian expression system assessed as residual binding level at 1 uM by Kinomescan method relative to control
Sequence of Serine/threonine-protein kinase Sgk2 (Homo sapiens) (Q9HBY8 whole entry, the tested form may be a part): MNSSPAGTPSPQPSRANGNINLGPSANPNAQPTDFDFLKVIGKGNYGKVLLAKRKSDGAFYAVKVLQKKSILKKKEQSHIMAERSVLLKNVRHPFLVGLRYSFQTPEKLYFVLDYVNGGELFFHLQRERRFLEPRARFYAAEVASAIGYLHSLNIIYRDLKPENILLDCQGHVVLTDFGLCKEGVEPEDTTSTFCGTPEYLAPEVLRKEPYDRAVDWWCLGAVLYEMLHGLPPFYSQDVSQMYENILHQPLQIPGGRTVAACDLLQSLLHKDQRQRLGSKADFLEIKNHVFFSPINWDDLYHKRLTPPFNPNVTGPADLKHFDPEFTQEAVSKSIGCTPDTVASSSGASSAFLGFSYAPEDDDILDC

[19] = biological target: STE20-like serine/threonine-protein kinase (Homo sapiens, UniProt Q9H2G2); assay: Binding affinity to wild-type human partial length SLK (S14 to A307 residues) expressed in bacterial expression system assessed as residual binding level at 1 uM by Kinomescan method relative to control
[20] = biological target: Tyrosine-protein kinase SYK (Homo sapiens) (UniProt P43405); assay: Binding affinity to wild-type human partial length SYK (D354 to N635 residues) expressed in bacterial expression system assessed as residual binding level at 1 uM by Kinomescan method relative to control
[21] = biological target: Serine/threonine-protein kinase TAO1 (Homo sapiens) (UniProt Q7L7X3); assay: Binding affinity to wild-type human partial length TAOK1 (M1 to A320 residues) expressed in mammalian expression system assessed as residual binding level at 1 uM by Kinomescan method relative to control
[22] = biological target: Mitogen-activated protein kinase kinase kinase 19 (Homo sapiens) (UniProt Q56UN5); assay: Binding affinity to wild-type human partial length YSK4 (T1019 to H1328 residues) expressed in mammalian expression system assessed as residual binding level at 1 uM by Kinomescan method relative to control
[23] = biological target: Receptor tyrosine-protein kinase erbB-4 (Homo sapiens, UniProt Q15303); assay: Inhibition of recombinant N-terminal GST-tagged human ErbB4 cytoplasmic domain expressed in baculovirus expression system by Z-LYTE assay
[24] = biological target: Activated CDC42 kinase 1 (Homo sapiens, UniProt Q07912); assay: Inhibition of recombinant GST-tagged human TNK2 catalytic/cytoplasmic domain (110 to 476 residues) expressed in baculovirus expression system by LanthaScreen assay

For C=CC(=O)Nc1cc(Nc2ncc(Cl)c(Nc3ccccc3S(=O)(=O)C(C)C)n2)c(OC)cc1N(C)CCN(C)C, the Vd [1] was 2.66 L/kg, the Activity [2] was 1.9% and the Activity [3] was 0.4%. For the same compound, the Activity [4] was 0%, the Activity [5] was 75% and the Activity [6] was 100%. It also gave an Activity [7] of 72%, an Activity [8] of 94% and an Activity [9] of 60%. For the same compound, the Activity [10] was 33%, the Activity [11] was 72% and the Activity [12] was 78%. For the same compound, the Activity [13] was 83%, the Activity [14] was 83% and the Activity [15] was 81%. The Activity [16] was 100%, the Activity [17] was 15% and the Activity [18] was 95%. For the same compound, the Activity [19] was 0%, the Activity [20] was 42% and the Activity [21] was 0.45%. The Activity [22] was 14%, the IC50 [23] was 3 nM and the IC50 [24] was 13 nM.
